High-throughput results as filed in PubChem.
STEP block = STEP phosphatase inhibitors, primary screen, biochemical, fluorescence intensity, uHTS. AID 588621, 2011. inhibition, % at 20 µM. 360,000 compounds, 0.25% hits. recombinant STEP, OMFP fluorogenic substrate. Tyrosine-protein phosphatase non-receptor type 5 (Homo sapiens), P54829;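 active = inhibition at 20 µM, scaled per plate between control wells, above about 37%, limit read from the data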
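System: isolated STEP enzyme; schedule: 20 min enzyme reaction at room temperature, protected from light; medium: Bis-Tris buffer pH 6.0, 2.5 mM DTT, 0.005% Tween 20; signal: fluorescence, 480/540 nm; dosing: single compound dose of 20 µM, 1% DMSO final; also added: OMFP substrate, 25 µM final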
LMPTP inh = LMPTP phosphatase inhibitors, primary screen, biochemical, fluorescence intensity, uHTS. inhibition, % at 20 µM. AID 651560, 2012. 360,000 compounds, 0.22% hits. recombinant LMPTP-A, OMFP fluorogenic substrate;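 active = compounds that cut the enzyme signal by at least half of the control window in the single-dose screen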
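material = LMPTP-A | quantity = 0.625 nM enzyme | reagent = OMFP substrate, 400 µM final | buffer or medium = Bis-Tris pH 6.0, DTT, detergent | detection = endpoint fluorescence intensity from OMFP dephosphorylation | dosing = single 20 µM dose | read-out basis = % inhibition relative to no-enzyme and uninhibited control wells | control set = no-enzyme and uninhibited controls | timing = 50 min at room temperature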
SUMO HTRF inh = inhibitors of in vitro SUMOylation cascade, primary screen, biochemical, HTRF, uHTS; SUMO-conjugating enzyme UBC9 (Homo sapiens), P63279; HTRF SUMOylation assay, SAE1/SAE2 + UBC9; inhibition, % at 35 µM; 290,000 compounds, 0.36% hits; AID 2006, 2009; in the data active = inhibition above about 50%, passing the limit was not always enough
Scp1 inh = Scp-1 phosphatase inhibitors, primary screen, biochemical, colorimetric, uHTS. AID 493091, 2011. Carboxy-terminal domain RNA polymerase II polypeptide A small phosphatase 1 (Homo …. Recombinant Scp1, phosphopeptide, malachite green phosphate absorbance. inhibition, % at 20 µM. 340,000 compounds, 0.88% hits;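 active = inhibition above about 50% at 20 µM, limit read from the data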
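Material: truncated SCP-1 phosphatase (76-261aa) / Buffer or medium: 50 mM Tris acetate pH 5.5, 0.005% Tween-20, 10 mM MgCl2 / Compound dosing: one concentration, 20 µM, with 1.0% DMSO / Incubation: 45 min room-temperature reaction, 5 min colour, 30 min stabiliser / Detection: colorimetric free-phosphate detection, absorbance 630 nm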
SUMO1 PPI mod = modulators of SUMO1 protein-protein interactions, primary screen, biochemical, uHTS; Small ubiquitin-related modifier 1 (Homo sapiens), P63165; SUMO1 binding to a labelled peptide, TR-FRET, 1 h; inhibition, % at 20 µM; 360,000 compounds, 0.33% hits; AID 602429, 2012; in the data active = inhibition above about 37%
DNMT1 inh = human DNMT1 methyltransferase inhibitors, primary screen, biochemical, molecular beacon, fluorescence, HinP1I cleavage, uHTS | DNA (cytosine-5)-methyltransferase 1 (Homo sapiens), P26358 | inhibition (reported as % activation of signal), % at 10 µM | 360,000 compounds, 0.83% hits; in the data active = inhibition above about 50%
Target sequence (P26358 504-1616 limits assumed): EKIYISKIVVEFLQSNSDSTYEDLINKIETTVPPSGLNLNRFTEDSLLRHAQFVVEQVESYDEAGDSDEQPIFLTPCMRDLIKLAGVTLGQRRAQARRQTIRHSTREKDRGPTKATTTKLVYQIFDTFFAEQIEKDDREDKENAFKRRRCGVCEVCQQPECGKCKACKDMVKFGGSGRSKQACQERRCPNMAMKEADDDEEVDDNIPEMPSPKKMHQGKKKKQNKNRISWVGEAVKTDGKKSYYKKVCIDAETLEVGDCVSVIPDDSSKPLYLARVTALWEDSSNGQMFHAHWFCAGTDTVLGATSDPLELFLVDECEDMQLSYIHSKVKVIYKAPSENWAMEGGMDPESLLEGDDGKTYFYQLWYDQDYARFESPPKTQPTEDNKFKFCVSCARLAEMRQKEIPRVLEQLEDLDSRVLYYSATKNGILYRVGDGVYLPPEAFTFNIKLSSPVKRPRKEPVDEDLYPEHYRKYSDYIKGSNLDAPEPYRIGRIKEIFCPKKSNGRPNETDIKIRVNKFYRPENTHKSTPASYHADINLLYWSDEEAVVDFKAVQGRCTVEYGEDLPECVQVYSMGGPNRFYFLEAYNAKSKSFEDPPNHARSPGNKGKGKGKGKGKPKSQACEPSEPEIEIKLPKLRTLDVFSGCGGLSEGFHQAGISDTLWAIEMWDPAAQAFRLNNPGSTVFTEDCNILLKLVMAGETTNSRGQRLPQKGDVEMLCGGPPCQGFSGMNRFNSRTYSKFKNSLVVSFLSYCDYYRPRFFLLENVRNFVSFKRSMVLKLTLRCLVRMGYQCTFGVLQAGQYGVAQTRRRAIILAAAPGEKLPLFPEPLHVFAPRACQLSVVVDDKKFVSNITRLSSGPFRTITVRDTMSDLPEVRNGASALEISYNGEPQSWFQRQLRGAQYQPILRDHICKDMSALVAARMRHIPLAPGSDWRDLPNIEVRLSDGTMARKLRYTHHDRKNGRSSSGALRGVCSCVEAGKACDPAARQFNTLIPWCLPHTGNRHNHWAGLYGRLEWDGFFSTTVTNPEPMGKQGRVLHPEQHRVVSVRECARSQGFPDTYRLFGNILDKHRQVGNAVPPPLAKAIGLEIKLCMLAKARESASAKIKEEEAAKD
Scp-1 conf = Scp-1 phosphatase inhibitors, retest, confirmation, biochemical, colorimetric, single concentration | recombinant SCP-1 catalytic domain, phosphate release, malachite green absorbance | shares compounds with Scp1 inh | 2,500 compounds, 61% hits | inhibition, % at 20 µM | AID 540281, 2011
Scp-1 MG ctr = colorimetric readout interference by compounds, confirmation, artefact control for Scp-1 inhibitor project, biochemical, single concentration | Colorimetric interference counterscreen, malachite green absorbance 630 nm | 2,500 tested, under 10 active | shares compounds with Scp1 inh | AID 540313, 2011 | apparent inhibition (interference), % at 20 µM;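 also: compounds added after enzyme reaction finished so only phosphate colour detection is probed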
Scp-1 Tm shift = Scp-1 binding by thermal shift, confirmation, orthogonal assay for Scp-1 inhibitor project, biophysical, differential scanning fluorimetry; shares compounds with Scp1 inh; Recombinant SCP1, Sypro Orange thermal shift Tm; thermal shift relative to vanadate control, % at 40 µM; 1,500 compounds, 25% hits;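 active = substances whose mean melting-temperature shift, as a percentage of the reference inhibitor's shift, reaches about 5.3%, limit read from the data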
DNMT1 confirm = DNMT1 methyltransferase inhibitor retest, confirmation, biochemical, molecular beacon, fluorescence, single concentration. AID 602385, 2012. inhibition, % at 10 µM. DNMT1 molecular beacon HinP1I cleavage. shares compounds with DNMT1 inh. 2,300 compounds, 8% hits;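 active = average inhibition of at least 30% in the single-concentration confirmation test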
DNMT1 interf = shows spectral interference in the DNMT1 beacon assay; shares compounds with DNMT1 inh; DNMT1 molecular beacon spectral interference counterscreen, fluorescence 485/520; activation (fluorescence interference), % at 10 µM; 2,300 compounds, 1% hits;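 active = activation of at least 30% at 10 µM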;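 also: DNMT1 catalytic domain with a HinP1I cleavage step and a FAM/dabcyl DNA beacon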
Numbers stand for hits; n = inactive; x = no result shown. Most compounds without a hit are left out; they make up all but 1.9% or so of the library.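 The calls were made as follows, unless noted: active = inhibition of at least 30% at 20 µM; inactive = the rest.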

SMILES	STEP block	LMPTP inh	SUMO HTRF inh	Scp1 inh	SUMO1 PPI mod	DNMT1 inh	Scp-1 conf	Scp-1 MG ctr	Scp-1 Tm shift	DNMT1 confirm	DNMT1 interf
CC(C)(C)OC(=O)N(Cc1ccccc1)Cc1ccccc1OCc1cccc(NC(=O)C2CCC2)c1	n	n	x	n	n	n	x	x	x	x	x
COc1ccc(CNC(=O)c2ccc(-n3ccnc3)c3ccoc23)cc1OC	n	n	x	x	n	n	x	x	x	x	x
NC(=O)c1c(NC(=O)CSc2nnc(-c3ccco3)n2-c2ccccc2)sc2c1CCC2	n	n	n	76	n	86	75	n	n	n	n
C#CCOCCOCCOCCNc1nc(N2CCN(C(=O)CCCCCCCCCCNC(=O)Cn3cc(C[C@@H](C)O)nn3)CC2)nc(N2CCN(C(=O)CCCCCCCCCCNC(=O)[C@H](CCCCN)n3cc(C[C@@H](C)CC)nn3)CC2)n1	n	n	x	n	n	n	x	x	x	x	x
C=CCNc1nc(C(=O)OCC(=O)c2cccc(Br)c2)cs1	n	n	x	57	n	59	60	n	11	n	n
Cc1ccc(NC(=O)COCC(=O)Nc2ccc(C)cc2)cc1	n	n	n	n	n	n	x	x	x	x	x
CCC(C)C1Nc2ccc(C(=O)NCCc3ccc(OC)c(OC)c3)cc2NC1=O (stereo not drawn)	n	n	n	n	n	n	n	n	x	x	x
COc1ccc(S(=O)(=O)N2CCN(CC(=O)NCCc3cccs3)CC2)cc1	n	n	x	n	n	n	x	x	x	x	x
COc1ccc(C)cc1NC(=O)CCCN1C(=O)CN(C)C1=O	n	n	x	n	n	n	n	n	x	x	x
CC(Cc1c[nH]c2ccccc12)C(=O)NCc1ccco1 (stereo not drawn)	n	n	n	103	60	74	60	n	n	n	n
COCCN1C(=O)CCC1(C)C(=O)NC1CCCC1 (stereo not drawn)	n	n	x	x	n	n	x	x	x	x	x
CC1=NOC(=O)/C1=C\c1ccc(-c2ccc(Cl)c(C(=O)O)c2)o1	n	n	n	67	n	82	58	n	n	n	n
COC(=O)c1ccccc1NC(=O)c1noc2c1CCC2	n	n	n	69.8	n	98.9	64.8	n	n	n	n
COc1ccc(CCNC(=O)Nc2nc(CN)cs2)cc1OC	n	n	x	x	n	n	x	x	x	x	x
CSc1ccccc1NC(=O)c1noc2c1CCC2	n	n	n	63.0	n	81.3	66.6	n	n	n	n
CCOC(=O)Cc1csc(SCC(=O)Nc2sc3c(c2C(N)=O)CCC3)n1	n	n	n	83	n	95	68	n	6.6	n	n
